Data from ChEMBL document CHEMBL3414488, “When structure-affinity relationships meet structure-kinetics relationships: 3-((Inden-1-yl)amino)-1-isopropyl-cyclopentane-1-carboxamides as CCR2 antagonists” (Eur J Med Chem, 2015).
Activity calls are given as the source filed them. The calls are words filed in the database; no cut-off is given here.

How the values were obtained:
[1] = target: T1, C-C chemokine receptor type 2 (Homo sapiens, UniProt P41597); assay: Displacement of 0.1 nM [125I]CCL2 from human CCR2 expressing human U2OS cell membrane by scintillation spectrometry; assay type: cell membranes
In short: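 U2OS–CCR2 membranes (15 μg) incubated 150 min at 37 °C with 0.1 nM 125I-CCL2 with or without competitor. Ki derived from IC50 by Cheng–Prusoff. Mean ± S.E.M. of at least 3 experiments in duplicate.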
Target sequence in this assay (P41597 whole entry): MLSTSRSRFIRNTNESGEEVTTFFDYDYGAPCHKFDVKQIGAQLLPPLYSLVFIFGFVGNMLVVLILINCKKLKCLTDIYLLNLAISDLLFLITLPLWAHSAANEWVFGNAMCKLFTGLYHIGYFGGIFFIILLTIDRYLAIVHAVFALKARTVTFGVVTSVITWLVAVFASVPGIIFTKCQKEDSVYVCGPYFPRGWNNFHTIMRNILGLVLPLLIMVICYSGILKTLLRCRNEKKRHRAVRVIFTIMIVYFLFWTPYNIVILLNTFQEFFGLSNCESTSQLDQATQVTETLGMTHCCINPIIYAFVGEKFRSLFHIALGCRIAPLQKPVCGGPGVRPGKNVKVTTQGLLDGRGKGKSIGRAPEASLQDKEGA

[2] = target: T1, C-C chemokine receptor type 2; assay: Displacement of [3H]INCB3344 from human CCR2 receptor expressed in human U2OS cell membrane assessed as kinetic rate index at Ki by dual-point competition association assay relative to control; assay type: cell membranes
In short: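 U2OS–CCR2 membranes (10 μg) incubated with 1.8 nM [3H]INCB3344 at 25 °C for 50 min (t1) or 240 min (t2). Unlabeled ligand was present at 1-fold its Ki from 125I-CCL2 displacement. KRI = specific binding at t1 divided by specific binding at t2.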
Target sequence in this assay (P41597 whole entry, looked up): as the sequence (P41597 whole entry) above

[3] = target: T1, C-C chemokine receptor type 2; assay: Antagonist activity at human CCR2 expressing human U2OS cells assessed as inhibition of CCL2-induced G protein activation at 10 uM by [35S]GTPgammaS binding/scintillation spectrometry assay; assay type: functional, cell-based
In short: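 Membranes (10 μg) in 50 mM Tris-HCl pH 7.4, 5 mM MgCl2, 100 mM NaCl, 1 mM EDTA, 0.05% BSA, 10 μM GDP, 10 μg saponin; 30 min preincubation with 10 μM antagonist at 25 °C, then 10 nM CCL2 for 30 min, then 0.3 nM [35S]GTPγS for 90 min. Stopped with ice-cold buffer, GF/B filtration, scintillation counting.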
Target sequence in this assay (P41597 whole entry, looked up): as the sequence (P41597 whole entry) above

[4] = Residence time of the compound
[5] = target: T1, C-C chemokine receptor type 2; assay: Displacement of 0.1 nM [125I]CCL2 from human CCR2 expressing human U2OS cell membrane by scintillation spectrometry
Target sequence in this assay (P41597 whole entry, looked up): as the sequence (P41597 whole entry) above

Row | Compound | Ki [1] [nM] | Ratio [2] | inhibition [3] | Residence time [4] [min] | inhibition [5] [%]
1 | COc1cc(-c2ccc3c(c2)CCC3N[C@@H]2CC[C@@](C(=O)N3CCc4ccc(C(F)(F)F)cc4C3)(C(C)C)C2)ccn1 (some centres not stated) | 23 | 0.6 | – | – | –
2 | CCOc1cncc(-c2ccc3c(c2)CCC3N[C@@H]2CC[C@@](C(=O)N3CCc4ccc(C(F)(F)F)cc4C3)(C(C)C)C2)c1 (some centres not stated) | 10 | 0.5 | – | – | –
3 | Cc1cccc2c1CCC2N[C@@H]1CC[C@@](C(=O)N2CCc3ccc(C(F)(F)F)cc3C2)(C(C)C)C1 (some centres not stated) | 31 | 0.7 | – | – | –
4 | CC(C)[C@]1(C(=O)N2CCc3ccc(C(F)(F)F)cc3C2)CC[C@@H](N[C@@H]2CCc3cc(Br)ccc32)C1 | 2.4 | 1.7 | Active | 714 | –
5 | CC(C)[C@]1(C(=O)N2CCc3ccc(C(F)(F)F)cc3C2)CC[C@@H](NC2CCc3cc(F)ccc32)C1 (some centres not stated) | 4.9 | 0.9 | – | 55 | –
6 | CC(C)[C@]1(C(=O)N2CCN(c3cc(C(F)(F)F)ccn3)CC2)CC[C@@H](NC2CCc3ccccc32)C1 (some centres not stated) | 15 | 0.5 | – | 8.3 | –
7 | Cc1ccccc1-c1ccc2c(c1)CCC2N[C@@H]1CC[C@@](C(=O)N2CCc3ccc(C(F)(F)F)cc3C2)(C(C)C)C1 (some centres not stated) | – | – | – | – | 46
8 | COc1ccc(OC)c2c1CCC2N[C@@H]1CC[C@@](C(=O)N2CCc3ccc(C(F)(F)F)cc3C2)(C(C)C)C1 (some centres not stated) | 49 | 0.8 | – | – | –
9 | CC(C)[C@]1(C(=O)N2CCc3ccc(C(F)(F)F)cc3C2)CC[C@@H](NC2CCc3c(N)cccc32)C1 (some centres not stated) | 4.6 | 0.7 | – | – | –
10 | CC(C)[C@]1(C(=O)N2CCc3ccc(C(F)(F)F)cc3C2)CC[C@@H](NC2CCc3cc(Br)ccc32)C1 (some centres not stated) | 2.3 | 1.3 | – | 213 | –
11 | CCC1CC(N[C@@H]2CC[C@@](C(=O)N3CCc4ccc(C(F)(F)F)cc4C3)(C(C)C)C2)c2cc(OC)c(Br)cc21 (some centres not stated) | 83 | 1.3 | – | 179 | –
12 | CC1CC(N[C@@H]2CC[C@@](C(=O)N3CCc4ccc(C(F)(F)F)cc4C3)(C(C)C)C2)c2ccccc21 (some centres not stated) | 3.4 | 0.7 | – | – | –
13 | COc1cc2c(cc1Br)C(C)CC2N[C@@H]1CC[C@@](C(=O)N2CCc3ccc(C(F)(F)F)cc3C2)(C(C)C)C1 (some centres not stated) | 13 | 1.5 | – | 238 | –
14 | Cc1ccc2c(c1)C(N[C@@H]1CC[C@@](C(=O)N3CCc4ccc(C(F)(F)F)cc4C3)(C(C)C)C1)CC2 (some centres not stated) | 23 | 0.6 | – | – | –
15 | CC(C)[C@]1(C(=O)N2CCc3ccc(C(F)(F)F)cc3C2)CC[C@@H](N[C@@H]2C[C@@H](C)c3cc(Br)ccc32)C1 | 199 | – | – | – | –
16 | CC(C)[C@]1(C(=O)N2CCc3ccc(C(F)(F)F)cc3C2)CC[C@@H](NC2CCc3cc(Cl)ccc32)C1 (some centres not stated) | 1.6 | 1.2 | – | 100 | –
17 | CC(C)[C@]1(C(=O)N2CCc3ccc(C(F)(F)F)cc3C2)CC[C@@H](NC2CCc3cc(-c4cccnc4)ccc32)C1 (some centres not stated) | 10 | 0.7 | – | – | –
18 | CC(C)[C@]1(C(=O)N2CCc3ccc(C(F)(F)F)cc3C2)CC[C@@H](NC2CCc3ccc(C#N)cc32)C1 (some centres not stated) | 13 | 0.6 | – | – | –
19 | CC(C)[C@]1(C(=O)N2CCc3ccc(C(F)(F)F)cc3C2)CC[C@@H](N[C@@H]2C[C@H](C)c3cc(Br)ccc32)C1 | 137 | – | – | – | –
20 | COc1cncc(-c2ccc3c(c2)CCC3N[C@@H]2CC[C@@](C(=O)N3CCc4ccc(C(F)(F)F)cc4C3)(C(C)C)C2)c1 (some centres not stated) | 41 | 0.8 | – | – | –
21 | COc1ccc(-c2ccc3c(c2)CCC3N[C@@H]2CC[C@@](C(=O)N3CCc4ccc(C(F)(F)F)cc4C3)(C(C)C)C2)cc1 (some centres not stated) | 75 | 0.9 | – | – | –
